Measurements reported in ChEMBL document CHEMBL1157607, “Piracetam defines a new binding site for allosteric modulators of alpha-amino-3-hydroxy-5-methyl-4-isoxazole-propionic acid (AMPA) receptors” (J Med Chem, 2010).
The source made the active and inactive calls. The calls are words filed in the database; no cut-off is given here.

How the values were obtained:
[1] = Binding affinity to subsite B/B' and subsite C/C' in S1S2 domain of GluA2 receptor expressed in Escherichia coli by crystallography
In short: (§1)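 GluA2 S1S2 domain (flip form via N754S, GluA2i) expressed in E. coli Origami B (DE3) cells, IPTG 0.5 mM final at 20°C for 20 h. Purified by Ni-NTA, sizing and ion exchange with glutamate in all buffers. Protein at 0.3 mM with 10 mM glutamate, ligand 5 mM final. Co-crystals grown by hanging drop at 4°C against 16–18% PEG 8K, 0.1 M sodium cacodylate, 0.1–0.15 M zinc acetate, pH 6.5.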

[2] = Binding affinity to subsite C/C' in S1S2 domain of GluA2 receptor expressed in Escherichia coli by crystallography; in short: as §1
[3] = Binding affinity to subsite A in S1S2 domain of GluA2 receptor expressed in Escherichia coli by crystallography; in short: as §1

Row | Compound | Activity [1] | Activity [2] | Activity [3]
1 | NS(=O)(=O)c1cc2c(cc1Cl)NC(C(Cl)Cl)NS2(=O)=O (stereo not given) | Active |  | 
2 | C=CCSCC1Nc2cc(Cl)c(S(N)(=O)=O)cc2S(=O)(=O)N1 (stereo not given) | Active |  | 
3 | NS(=O)(=O)c1cc2c(cc1C(F)(F)F)NCNS2(=O)=O |  | Active | 
4 | O=C1c2cc3c(cc2OC2CCCN12)OCCO3 (stereo not given) | Active |  | Active
5 | NS(=O)(=O)c1cc2c(cc1Cl)NC(C1CC3C=CC1C3)NS2(=O)=O (stereo not given) | Active |  | 
6 | CC1Nc2ccc(Cl)cc2S(=O)(=O)N1 (stereo not given) |  | Active | 
7 | NS(=O)(=O)c1cc2c(cc1Cl)NCNS2(=O)=O |  | Active | 
8 | COc1ccc(C(=O)N2CCCC2=O)cc1 | Active |  | Active
